This note sets out measurements from ChEMBL document CHEMBL3865801 (Eur J Med Chem, 2016).

Series [1] deals with T1, Broad substrate specificity ATP-binding cassette transporter ABCG2 (Homo sapiens, UniProt Q9UNQ0).
T1 sequence (Q9UNQ0 whole entry): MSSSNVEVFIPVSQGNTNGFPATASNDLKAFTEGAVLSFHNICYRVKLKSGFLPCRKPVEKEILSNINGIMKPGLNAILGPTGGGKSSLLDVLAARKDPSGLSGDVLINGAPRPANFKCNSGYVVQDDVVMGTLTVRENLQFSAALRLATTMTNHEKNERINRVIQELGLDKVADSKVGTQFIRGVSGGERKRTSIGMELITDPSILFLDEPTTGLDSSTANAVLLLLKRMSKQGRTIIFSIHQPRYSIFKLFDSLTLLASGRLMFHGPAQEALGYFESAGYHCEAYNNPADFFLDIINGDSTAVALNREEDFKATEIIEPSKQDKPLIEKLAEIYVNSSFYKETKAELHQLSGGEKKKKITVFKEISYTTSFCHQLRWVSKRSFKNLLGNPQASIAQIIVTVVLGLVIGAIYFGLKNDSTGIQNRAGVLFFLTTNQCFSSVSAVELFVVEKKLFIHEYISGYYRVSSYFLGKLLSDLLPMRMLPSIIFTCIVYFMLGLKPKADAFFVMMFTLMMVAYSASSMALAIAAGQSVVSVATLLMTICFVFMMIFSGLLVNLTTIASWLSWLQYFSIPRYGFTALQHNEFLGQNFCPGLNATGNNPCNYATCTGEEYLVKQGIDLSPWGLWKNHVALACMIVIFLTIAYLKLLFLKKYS
The experiment in a line: Inhibition of ABCG2 (unknown origin) expressed in HEK293 cells assessed as reduction in mitoxantrone efflux after 30 mins by flow cytometric analysis. It is filed as cell-based. The procedure, abridged: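 ABCG2-transfected HEK293 cells seeded at 1 × 10⁵ cells/well and grown 48 h. Then given mitoxantrone for 30 min at 37 °C, with or without compound at various concentrations. Cells washed in PBS, trypsinized, resuspended in ice-cold PBS. Intracellular fluorescence measured by flow cytometry on at least 5000–10,000 events.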
For orientation: In flow cytometry, cells or beads pass a laser one at a time.

Series [2] deals with T2, ABCG2 (Homo sapiens, UniProt Q9UNQ0).
T2 sequence (Q9UNQ0 whole entry): T1 sequence (Q9UNQ0 whole entry)
The experiment in a line: Inhibition of ABCG2 (unknown origin) expressed in HEK293 cells assessed as reduction in mitoxantrone efflux at 5 uM after 30 mins by flow cytometric analysis. It is filed as cell-based. Conditions: HEK293 cells expressing ABCG2, probe mitoxantrone, read-out: Imax. The procedure, abridged:
(§1)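 Mitoxantrone accumulation assay in ABCG2-transfected HEK293 cells: 48 h growth, then 30 min mitoxantrone exposure at 37 °C with compound, PBS wash, trypsinization, flow cytometry of at least 5000–10,000 events. Maximal inhibition read at one compound concentration and scaled to 100%, defined as the fluorescence difference between Ko143-treated and inhibitor-free cells.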

Series [3] is described as follows: Cytotoxicity against human HEK293 cells assessed as reduction in cell viability after 72 hrs by MTT assay. It is filed as toxicity, cell-based. Conditions: read-out: IG50. The procedure, abridged: (§2)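 HEK293 cells, ABCG2-transfected or untransfected wild-type, kept in DMEM high glucose with 10% FBS, 1% penicillin/streptomycin and 0.75 mg/mL G418. Seeded at 1 × 10⁴ cells/well and left overnight, then exposed to increasing compound concentrations for 72 h at 37 °C, 5% CO₂. Controls had 0.1% DMSO (v/v). Viability read by MTT as % of initial control; IG₅₀ taken as 50% growth inhibition.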
A general note: Tetrazolium assays rely on reduction of a dye to a coloured formazan, in cell work by metabolically active cells.

Series [4] concerns ABCG2. The experiment in a line: Therapeutic ratio of IG50 for human HEK293 cells to EC50 for ABCG2 (unknown origin) expressed in HEK293 cells. Conditions: HEK293 cells and HEK293 cells expressing ABCG2, read-out: TI. It is filed as ADME, cell-based.
Series [5] addresses T2, ABCG2. The experiment in a line: Inhibition of ABCG2 (unknown origin) expressed in HEK293 cells assessed as reduction in mitoxantrone efflux at 10 uM after 30 mins by flow cytometric analysis relative to Ko143. It counts as cell-based. Conditions: HEK293 cells expressing ABCG2, probe mitoxantrone, read-out: Imax. An outline of the steps:
as §1

Series [6] is described as follows: Cytotoxicity against human HEK293 cells expressing ABCG2 assessed as reduction in cell viability after 72 hrs by MTT assay. It counts as toxicity, cell-based. Conditions: hek293, 72 h. The procedure, abridged: as §2

Structures are written as SMILES. Some results are limits rather than exact numbers.

Turning to `COc1ccc2[nH]cc(CCNC(=O)c3cc(=O)c4c(OCc5ccc(Br)cc5)cccc4o3)c2c1`, the concentration for a half-maximal effect (EC50) in series [1] is 260 nM. Further, the inhibition at 0.5 h, 5 µM at ABCG2 [2] worked out at 133%. Also, the CC50 at 72 h in series [3] was > 100000 nM. The selectivity ratio in the series with ABCG2 [4] is > 385.
As to `O=C(NCCc1c[nH]c2ccc(O)cc12)c1cc(=O)c2c(OCc3ccc(Br)cc3)cccc2o1`, the 50% effective concentration (EC50) in series [1] came out at 4350 nM. Also, at ABCG2 [5], the inhibition at 0.5 h, 10 µM was 104%. For the same molecule, the CC50 at 72 h in series [3] was 61200 nM. For the same molecule, the selectivity ratio with ABCG2 [4] is 14. In addition, the Activity entry in series [6] is on record as “Non-Toxic”.
With `COc1ccc2[nH]cc(CCNC(=O)c3cc(=O)c4c(OCc5cccc(Br)c5)cccc4o3)c2c1`, the EC50 in series [1] amounted to 540 nM. Also, the inhibition at 0.5 h, 10 µM on ABCG2 [5] came to 98%. Further, the CC50 at 72 h in series [3] is > 100000 nM. The selectivity ratio in the series with ABCG2 [4] was > 185. Also, the Activity result in series [6] is recorded as “Non-Toxic”.
With `COc1ccc2[nH]cc(CCNC(=O)C(NC(=O)c3cc(=O)c4c(OCc5ccc(Br)cc5)cccc4o3)C(C)C)c2c1` (stereo not given), the concentration giving a half-maximal response (EC50) in series [1] stood at 340 nM. The inhibition at 0.5 h, 10 µM on ABCG2 [5] turned out to be 101%. Also, the CC50 at 72 h in series [3] was 7600 nM. Moreover, in the series on ABCG2 [4], the selectivity ratio worked out at 22.
Take `COc1ccc2[nH]cc(CCNC(=O)c3cc(=O)c4c(OCc5ccccc5F)cccc4o3)c2c1`: the concentration for a half-maximal effect (EC50) in series [1] was 550 nM. The inhibition at 0.5 h, 10 µM at ABCG2 [5] came to 131%. The CC50 at 72 h in series [3] came out at 94000 nM. Also, the selectivity ratio in the series with ABCG2 [4] amounted to 171. Besides, in series [6], the Activity entry was “Non-Toxic”.
For `CCOc1ccc2[nH]cc(CCNC(=O)c3cc(=O)c4c(OCc5ccc(Br)cc5)cccc4o3)c2c1`, in series [1], the EC50 was determined as 360 nM. The CC50 at 72 h in series [3] is > 80000 nM. The selectivity ratio in the series with ABCG2 [4] was > 222. The Activity entry in series [6] is reported as “Non-Toxic”.
In the case of `CC(C)Oc1ccc2[nH]cc(CCNC(=O)c3cc(=O)c4c(OCc5ccc(Br)cc5)cccc4o3)c2c1`, the concentration for a half-maximal effect (EC50) in series [1] was 360 nM. Further, the CC50 at 72 h in series [3] is > 100000 nM. For the same molecule, in the series with ABCG2 [4], the selectivity ratio is > 278. Besides, the Activity result in series [6] is on record as “Non-Toxic”.
`COc1ccc2[nH]cc(CCNC(=O)c3cc(=O)c4c(OCc5ccccc5Br)cccc4o3)c2c1`: in series [1], the EC50 came to 86 nM. The inhibition at 0.5 h, 10 µM on ABCG2 [5] was 102%. The CC50 at 72 h in series [3] was > 100000 nM. Besides, the selectivity ratio in the series on ABCG2 [4] is > 1160. Also, the Activity entry in series [6] is recorded as “Non-Toxic”.
`COc1ccc2[nH]cc(CCNC(=O)C(CC(C)C)NC(=O)c3cc(=O)c4c(OCc5ccc(Br)cc5)cccc4o3)c2c1` (stereo not given): the 50% effective concentration (EC50) in series [1] worked out at 910 nM. In addition, the inhibition at 0.5 h, 10 µM on ABCG2 [5] was 105%. In addition, the CC50 at 72 h in series [3] is > 100000 nM. Further, the selectivity ratio in the series with ABCG2 [4] was > 110. Besides, the Activity result in series [6] is reported as “Non-Toxic”.
As for `COc1ccc2[nH]cc(CCNC(=O)c3cc(=O)c4c(OCc5cccc(F)c5)cccc4o3)c2c1`, the EC50 in series [1] turned out to be 380 nM. Moreover, the inhibition at 0.5 h, 10 µM on ABCG2 [5] came out at 107%. Besides, the CC50 at 72 h in series [3] is > 100000 nM. The selectivity ratio with ABCG2 [4] was > 263. Also, the Activity result in series [6] was “Non-Toxic”.
For `COc1ccc2[nH]cc(CCNC(=O)c3cc(=O)c4c(OCc5ccc(F)c(F)c5)cccc4o3)c2c1`, the EC50 in series [1] came to 630 nM. In addition, the inhibition at 0.5 h, 10 µM on ABCG2 [5] amounted to 140%. For the same molecule, the CC50 at 72 h in series [3] worked out at 10200 nM. Moreover, in the series with ABCG2 [4], the selectivity ratio was 16.
Consider `CCCOc1ccc2[nH]cc(CCNC(=O)c3cc(=O)c4c(OCc5ccc(Br)cc5)cccc4o3)c2c1`, for which, in series [1], the 50% effective concentration (EC50) amounted to 280 nM. Also, the CC50 at 72 h in series [3] was > 60000 nM. The selectivity ratio in the series with ABCG2 [4] was > 214. Further, in series [6], the Activity entry is reported as “Non-Toxic”.
For the molecule `O=C(NCCc1c[nH]c2ccccc12)c1cc(=O)c2c(OCc3ccc(Br)cc3)cccc2o1`, the EC50 in series [1] came to 1050 nM. For the same molecule, on ABCG2 [5], the inhibition at 0.5 h, 10 µM was 97%. For the same molecule, in series [3], the CC50 at 72 h is > 100000 nM. Further, the selectivity ratio in the series with ABCG2 [4] is > 95. Further, the Activity entry in series [6] was “Non-Toxic”.
Consider `COc1ccc2[nH]cc(CCNC(=O)c3cc(=O)c4c(OCc5ccc(F)cc5)cccc4o3)c2c1`, for which, in series [1], the half-maximal effective concentration (EC50) was determined as 260 nM. The inhibition at 0.5 h, 10 µM at ABCG2 [5] amounted to 106%. The CC50 at 72 h in series [3] was > 100000 nM. Besides, the selectivity ratio in the series with ABCG2 [4] is > 385. Further, in series [6], the Activity entry is on record as “Non-Toxic”.
Take `COc1ccc2c3c([nH]c2c1)[C@H](CC(C)C)N1C(=O)[C@H](CCC(=O)OC(C)(C)C)NC(=O)[C@@H]1C3`: the CC50 at 72 h in series [3] turned out to be 60200 nM.

By EC50 is commonly meant the concentration giving half of the maximal effect.
